Laboratory results published in ChEMBL document CHEMBL1147721, “Identification of new diamine scaffolds with activity against Mycobacterium tuberculosis” (J Med Chem, 2006).
Converted amounts (≈) assume the structure as drawn. The source made the active and inactive calls. The rule behind the calls is not given here.

How the values were obtained:
Mus musculus = test: Reduction in body weight of C3H mouse infected with 10^6 CFU of Mycobacterium tuberculosis H37Rv at 10 mg/kg, po after 20 days; assay type: functional; parameters: scale not given: the % may be the effect or the level left
Procedure, shortened: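 Rapid-progression model: C3H mice infected iv with 10^6 CFU M. tuberculosis H37Rv. Oral gavage at 10 mg/kg daily (dose not optimised) started day 7 and ran 10 days. Body weight was monitored from day 0, 6 mice per group. Controls were uninfected, infected untreated, and INH 25 mg/kg.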

HepG2 [1] = test: Cytotoxicity against human HepG2 cell line by MTS assay; assay type: functional, cell-based
HepG2 [2] = test: Selectivity index, IC50 for human HepG2 cell line/MIC for Mycobacterium tuberculosis; assay type: functional
Procedure, shortened: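 SI = IC50/MIC: HepG2 IC50 from the MTS assay divided by the M. tuberculosis MIC from broth microdilution.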

[3] = tested on: Mycobacterium tuberculosis; test: Antimycobacterial activity against recombinant Mycobacterium tuberculosis containing Rv0341 promoter by luciferase assay; assay type: functional; parameters: concentration or dose not given beside the values
Procedure, shortened: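 Recombinant M. tuberculosis carrying the Rv0341 promoter fused to firefly luciferase was treated and luminescence read. Activity is given as percent of EMB activity (EMB = 100%). In screening, luminescence above 1.5-fold the untreated background counted as active.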

[4] = tested on: Mycobacterium tuberculosis; test: Antimycobacterial activity against Mycobacterium tuberculosis by broth microdilution assay; assay type: functional
Procedure, shortened: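 MIC by broth microdilution against M. tuberculosis. Library mixtures were screened unpurified, and active wells were deconvoluted and re-tested as individual compounds. Purified compounds (≥95%) were tested from 10 mM methanol stocks. INH, rifampicin and EMB were controls.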

[5] = tested on: Mycobacterium tuberculosis; test: Reduction in CFU in C57BL/6 mouse infected with 10^5 CFU of Mycobacterium tuberculosis H37Rv at 10 mg/kg after 20 days; assay type: functional
Procedure, shortened: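 Low-dose chronic TB mouse model with M. tuberculosis H37Rv. Treatment began 20 days after infection: 10 mg/kg daily by oral gavage, 5 days/week for four weeks. INH 25 mg/kg was the positive control. Organ CFU were compared with infected untreated mice.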

| Compound | Activity (Mus musculus) [%] | IC50 (HepG2 [1]) [µM] | Selectivity index (HepG2 [2]) | Activity [3] | MIC [4] [µM] | Log10 cfu [5] |
| --- | --- | --- | --- | --- | --- | --- |
| CCOc1ccccc1CN1CCCN(Cc2ccccc2OCC)CC1 | 21 | 71 | 46 | 70% | 1.56 (≈ 0.575 µg/mL) | – |
| Clc1ccc(C(c2ccccc2)N2CCN(C3CCC4CCCCC4C3)CC2)cc1 (stereo not drawn) | – | 47 | 8 | inactive | 6.25 (≈ 2.64 µg/mL) | – |
| C=C(C)[C@@H]1CC=C(CN2CCN(Cc3ccccc3)CC2)CC1 | – | 60 | 19 | inactive | 3.13 (≈ 0.972 µg/mL) | – |
| COc1ccccc1CN1CCN(C(c2ccccc2)c2ccc(Cl)cc2)CC1 (stereo not drawn) | – | 65 | 10 | inactive | 6.25 (≈ 2.54 µg/mL) | – |
| c1ccc(COc2ccc(CN3CCN(Cc4ccccc4)CC3)cc2)cc1 | 12 | 54 | 9 | inactive | 6.25 (≈ 2.33 µg/mL) | 1 |
| C=C(C)[C@@H]1CC=C(CN2CCCN(CC3=CC[C@@H](C(=C)C)CC3)CC2)CC1 | – | 81 | 13 | inactive | 6.25 (≈ 2.3 µg/mL) | – |
| CC1(C)C2CC=C(CN3CCCN(CC4=CCC5CC4C5(C)C)CC3)C1C2 | – | – | 35 | 113% | 3.13 (≈ 1.15 µg/mL) | – |
| C1CCC2CC(N3CCCN(C4CCC5CCCCC5C4)CC3)CCC2C1 (mixture of isomers) | – | 54 | 35 | 127% | 1.56 | – |
| Fc1ccc(N2CCN(C3CCC4CCCCC4C3)CC2)cc1 (stereo not drawn) | – | 86 | 7 | 157% | 12.5 (≈ 3.96 µg/mL) | – |
| NNC(=O)c1ccncc1 [ISONIAZID] | – | – | – | – | – | 3.5 |
| COc1ccccc1CN1CCCN(Cc2ccccc2OC)CC1 | – | – | 17 | 138% | 6.25 (≈ 2.13 µg/mL) | – |
| Fc1ccccc1N1CCN(C2CCC3CCCCC3C2)CC1 (stereo not drawn) | – | 70 | 6 | 145% | 12.5 (≈ 3.96 µg/mL) | – |
| C1CCCC(N2CCCN(C3CCCCCCC3)CC2)CCC1 | – | 74 | 47 | 81% | 1.56 (≈ 0.5 µg/mL) | – |
| C1CN(C2C3CC4CC(C3)CC2C4)CCN(C2C3CC4CC(C3)CC2C4)C1 (stereo not drawn) | 12 | – | 84.6 | 126% | 1.56 (≈ 0.575 µg/mL) | 0.7 |
| CC1(C)C2CC=C(CN3CCN(Cc4ccccc4)CC3)C1C2 (stereo not drawn) | – | 64 | 10 | inactive | 6.25 (≈ 1.94 µg/mL) | – |
| c1ccc(COc2ccc(CN3CCCN(Cc4ccc(OCc5ccccc5)cc4)CC3)cc2)cc1 | – | 56 | 18 | inactive | 3.13 (≈ 1.54 µg/mL) | – |
